Experimental data as given in ChEMBL document CHEMBL1127321, “Synthesis and photodynamic activities of silicon 2,3-naphthalocyanine derivatives” (J Med Chem, 1994).

What was measured:
[1] = Tested for extracellular drug concentration required to kill 50 percent of V-79 cells after one hour incubation period; settings: Chinese hamster, V79 cells; read-out: LD50
[2] = Tested for extracellular drug concentration required to kill 50 percent of V-79 cells after one hour incubation period and subsequent exposure red light; settings: Chinese hamster, V79 cells; read-out: LD50
[3] = tested on: Mus musculus; test: Tested for plasma concentration in tumor-bearing mice after 1 day by intravenous administration at 1 umol/kg; type: functional
In short: (§1)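 Male BALB/c AnN mice carrying intradermal EMT-6 tumours on the hind thighs (2×10^5 cells; used 6-8 days later at 4-8 mm diameter) received 1 μmol/kg iv via the tail vein in 10% Cremophor emulsion. Plasma from orbital-sinus blood and excised tissue were extracted with DMF overnight at 37 °C, then centrifuged. Dye was read by fluorescence (ex 766, em 780 nm) against per-tissue calibration curves. Mean with SE, n = 3.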

[4] = tested on: Mus musculus; test: Tested for plasma concentration in tumor-bearing mice after 1 hour by intravenous administration at 1 umol/kg; type: functional
In short: as §1

[5] = tested on: Mus musculus; test: Tested for plasma concentration in tumor-bearing mice after 12 hour by intravenous administration at 1 umol/kg; type: functional
In short: as §1

[6] = tested on: Mus musculus; test: Tested for plasma concentration in tumor-bearing mice after 2 day by intravenous administration at 1 umol/kg; type: functional
In short: as §1

[7] = tested on: Mus musculus; test: Tested for plasma concentration in tumor-bearing mice after 3 hour by intravenous administration at 1 umol/kg; type: functional
In short: as §1

[8] = tested on: Mus musculus; test: Tested for plasma concentration in tumor-bearing mice after 3 day by intravenous administration at 1 umol/kg; type: functional
In short: as §1

[9] = tested on: Mus musculus; test: Tested for plasma concentration in tumor-bearing mice after 6 hour by intravenous administration at 1 umol/kg; type: functional
In short: as §1

[10] = tested on: Mus musculus; test: Tested for plasma concentration in tumor-bearing mice after 7 day by intravenous administration at 1 umol/kg; type: functional
In short: as §1

[11] = tested on: Mus musculus; test: Mean tissue uptake in skin determined in tumor-bearing mice after 7 days by intravenous administration at 1 umol/kg; type: functional
In short: as §1

[12] = tested on: Mus musculus; test: Mean tissue uptake in tumor determined in tumor-bearing mice after 1 day by intravenous administration at 1 umol/kg; type: functional
In short: as §1

[13] = tested on: Mus musculus; test: Mean tissue uptake in tumor determined in tumor-bearing mice after 1 hour by intravenous administration at 1 umol/kg; type: functional
In short: as §1

[14] = tested on: Mus musculus; test: Mean tissue uptake in tumor determined in tumor-bearing mice after 12 hour by intravenous administration at 1 umol/kg; type: functional
In short: as §1

[15] = tested on: Mus musculus; test: Mean tissue uptake in tumor determined in tumor-bearing mice after 2 day by intravenous administration at 1 umol/kg; type: functional
In short: as §1

[16] = tested on: Mus musculus; test: Mean tissue uptake in tumor determined in tumor-bearing mice after 3 hour by intravenous administration at 1 umol/kg; type: functional
In short: as §1

[17] = tested on: Mus musculus; test: Mean tissue uptake in tumor determined in tumor-bearing mice after 3 day by intravenous administration at 1 umol/kg; type: functional
In short: as §1

[18] = tested on: Mus musculus; test: Mean tissue uptake in tumor determined in tumor-bearing mice after 7 day by intravenous administration at 1 umol/kg; type: functional
In short: as §1

[19] = tested on: Mus musculus; test: Mean tissue uptake in muscle determined in tumor-bearing mice after 1 hour by intravenous administration at 1 umol/kg; type: functional
In short: as §1

[20] = tested on: Mus musculus; test: Mean tissue uptake in muscle determined in tumor-bearing mice after 12 hour by intravenous administration at 1 umol/kg; type: functional
In short: as §1

[21] = tested on: Mus musculus; test: Mean tissue uptake in muscle determined in tumor-bearing mice after 1 day by intravenous administration at 1 umol/kg; type: functional
In short: as §1

[22] = tested on: Mus musculus; test: Mean tissue uptake in muscle determined in tumor-bearing mice after 2 day by intravenous administration at 1 umol/kg; type: functional
In short: as §1

[23] = tested on: Mus musculus; test: Mean tissue uptake in muscle determined in tumor-bearing mice after 3 hour by intravenous administration at 1 umol/kg; type: functional
In short: as §1

[24] = tested on: Mus musculus; test: Mean tissue uptake in muscle determined in tumor-bearing mice after 3 days by intravenous administration at 1 umol/kg; type: functional
In short: as §1

[25] = tested on: Mus musculus; test: Mean tissue uptake in muscle determined in tumor-bearing mice after 6 hour by intravenous administration at 1 umol/kg; type: functional
In short: as §1

[26] = tested on: Mus musculus; test: Mean tissue uptake in muscle determined in tumor-bearing mice after 7 days by intravenous administration at 1 umol/kg; type: functional
In short: as §1

[27] = tested on: Mus musculus; test: Mean tissue uptake in skin determined in tumor-bearing mice after 12 hr by intravenous administration at 1 umol/kg; type: functional
In short: as §1

[28] = tested on: Mus musculus; test: Mean tissue uptake in skin determined in tumor-bearing mice after 1 day by intravenous administration at 1 umol/kg; type: functional
In short: as §1

[29] = tested on: Mus musculus; test: Mean tissue uptake in skin determined in tumor-bearing mice after 1 hr by intravenous administration at 1 umol/kg; type: functional
In short: as §1

[30] = tested on: Mus musculus; test: Mean tissue uptake in skin determined in tumor-bearing mice after 2 day by intravenous administration at 1 umol/kg; type: functional
In short: as §1

[31] = tested on: Mus musculus; test: Mean tissue uptake in skin determined in tumor-bearing mice after 3 days by intravenous administration at 1 umol/kg; type: functional
In short: as §1

[32] = tested on: Mus musculus; test: Mean tissue uptake in skin determined in tumor-bearing mice after 3 hr by intravenous administration at 1 umol/kg; type: functional
In short: as §1

[33] = tested on: Mus musculus; test: Mean tissue uptake in skin determined in tumor-bearing mice after 6 hr by intravenous administration at 1 umol/kg; type: functional
In short: as §1

[34] = Tumor/muscle uptake ratio after 12 hr; type: functional, Muscle tissue
In short: (§2)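 The ratio of tumour uptake (μg/g) to muscle uptake (μg/g), or to plasma concentration (μg/mL), was taken at each time point. Mice were EMT-6-bearing BALB/c (n = 3) given 1 μmol/kg iv in 10% Cremophor emulsion. Dye was measured by fluorescence (ex 766, em 780 nm) in DMF extracts and quantified against tissue-specific calibration curves.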

[35] = Tumor/muscle uptake ratio after 1 day; type: functional, Muscle tissue
In short: as §2

[36] = Tumor/muscle uptake ratio after 1 hr; type: functional, Muscle tissue
In short: as §2

[37] = Tumor/muscle uptake ratio after 2 day; type: functional, Muscle tissue
In short: as §2

[38] = Tumor/muscle uptake ratio after 3 days; type: functional, Muscle tissue
In short: as §2

[39] = Tumor/muscle uptake ratio after 3 hr; type: functional, Muscle tissue
In short: as §2

[40] = Tumor/muscle uptake ratio after 6 hr; type: functional, Muscle tissue
In short: as §2

[41] = Tumor/muscle uptake ratio after 7 days; type: functional, Muscle tissue
In short: as §2

[42] = Tumor/plasma uptake ratio after 1 day; type: functional
In short: as §2

[43] = Tumor/plasma uptake ratio after 1 hr; type: functional
In short: as §2

[44] = Tumor/plasma uptake ratio after 2 day; type: functional
In short: as §2

[45] = Tumor/plasma uptake ratio after 3 days; type: functional
In short: as §2

[46] = Tumor/plasma uptake ratio after 3 hr; type: functional
In short: as §2

[47] = Tumor/plasma uptake ratio after 6 hr; type: functional
In short: as §2

[48] = tested on: Mus musculus; test: Mean tissue uptake in tumor determined in tumor-bearing mice after 6 hour by intravenous administration at 1 umol/kg; type: functional
In short: as §1

[49] = Tumor/plasma uptake ratio after 12 hr; type: functional
In short: as §2

CCCCCCCCCCCCCCCCCC[Si](C)(C)O[Si]1(O[Si](C)(C)CCCCCCCCCCCCCCCCCC)n2c3c4cc5ccccc5cc4c2/N=C2N=C(/N=c4/c5cc6ccccc6cc5/c(n41)=N/C1=NC(=N\3)/c3cc4ccccc4cc31)c1cc3ccccc3cc1\2
CC50 at 1 h [1]: 4.2 µM
CC50 at 1 h [2]: 1.8 µM

CCCCCC[Si](CCCCCC)(CCCCCC)O[Si]1(O[Si](CCCCCC)(CCCCCC)CCCCCC)n2c3c4cc5ccccc5cc4c2/N=C2N=C(/N=c4/c5cc6ccccc6cc5/c(n41)=N/C1=NC(=N\3)/c3cc4ccccc4cc31)c1cc3ccccc3cc1\2
CC50 at 1 h [1]: 46 µM
CC50 at 1 h [2]: 29 µM

CC(C)C(C)(C)[Si](C)(C)O[Si]1(O[Si](C)(C)C(C)(C)C(C)C)n2c3c4cc5ccccc5cc4c2/N=C2N=C(/N=c4/c5cc6ccccc6cc5/c(n41)=N/C1=NC(=N\3)/c3cc4ccccc4cc31)c1cc3ccccc3cc1\2
Blood clearance [3]: 2.06 µg/mL
Blood clearance [4]: 12.94 µg/mL
Blood clearance [5]: 5.51 µg/mL
Blood clearance [6]: 0.21 µg/mL
Blood clearance [7]: 11.28 µg/mL
Blood clearance [8]: 0.02 µg/mL
Blood clearance [9]: 9.12 µg/mL
Blood clearance [10]: 0 µg/mL
Tissue distribution [11]: 0.35 µg/g
Tissue distribution [12]: 0.71 µg/g
Tissue distribution [13]: 0.43 µg/g
Tissue distribution [14]: 0.9 µg/g
Tissue distribution [15]: 0.73 µg/g
Tissue distribution [16]: 0.46 µg/g
Tissue distribution [17]: 0.77 µg/g
Tissue distribution [18]: 0.51 µg/g
Tissue distribution [19]: 0.12 µg/g
Tissue distribution [20]: 0.09 µg/g
Tissue distribution [21]: 0.11 µg/g
Tissue distribution [22]: 0.08 µg/g
Tissue distribution [23]: 0.32 µg/g
Tissue distribution [24]: 0.13 µg/g
Tissue distribution [25]: 0.98 µg/g
Tissue distribution [26]: 0.08 µg/g
Tissue distribution [27]: 0.56 µg/g
Tissue distribution [28]: 0.46 µg/g
Tissue distribution [29]: 0.13 µg/g
Tissue distribution [30]: 0.43 µg/g
Tissue distribution [31]: 0.44 µg/g
Tissue distribution [32]: 0.51 µg/g
Tissue distribution [33]: 0.36 µg/g
Ratio [34]: 10
Ratio [35]: 6.4
Ratio [36]: 3.6
Ratio [37]: 9.1
Ratio [38]: 5.9
Ratio [39]: 1.4
Ratio [40]: 0.7
Ratio [41]: 6.4
Ratio [42]: 0.34
Ratio [43]: 0.03
Ratio [44]: 3.5
Ratio [45]: 38
Ratio [46]: 0.04
Ratio [47]: 0.07
Tissue distribution [48]: 0.65 µg/g
Ratio [49]: 0.16
CC50 at 1 h [1]: 6.5 µM
CC50 at 1 h [2]: 5.5 µM

CC(C)(C)[Si](C)(C)O[Si]1(O[Si](C)(C)C(C)(C)C)n2c3c4cc5ccccc5cc4c2/N=C2N=C(/N=c4/c5cc6ccccc6cc5/c(n41)=N/C1=NC(=N\3)/c3cc4ccccc4cc31)c1cc3ccccc3cc1\2
CC50 at 1 h [1]: 36 µM
CC50 at 1 h [2]: 12 µM
